Bioassay records from PubChem.
Rows were chosen to be rich in hits. Some 3.5% of all compounds tested hit in one or more screens of this group.
MrgX1 antag: antagonists of human MrgX1 receptor | 310,000 tested, 1.3% active | B-score at 10 µM | MRGX1-HEK293 calcium flux, Fluo-4, BAM8-22 antagonism; stronger effect = lower value;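 active = calcium-response B-score plate-corrected more than 3 library SD below zero, starting fluorescence within 5 deviations, no agonist response on first addition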;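 also: peak minus trough fluorescence over baseline after final BAM8-22 challenge near maximal dose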
Target sequence (Q96LB2 whole entry, looked up): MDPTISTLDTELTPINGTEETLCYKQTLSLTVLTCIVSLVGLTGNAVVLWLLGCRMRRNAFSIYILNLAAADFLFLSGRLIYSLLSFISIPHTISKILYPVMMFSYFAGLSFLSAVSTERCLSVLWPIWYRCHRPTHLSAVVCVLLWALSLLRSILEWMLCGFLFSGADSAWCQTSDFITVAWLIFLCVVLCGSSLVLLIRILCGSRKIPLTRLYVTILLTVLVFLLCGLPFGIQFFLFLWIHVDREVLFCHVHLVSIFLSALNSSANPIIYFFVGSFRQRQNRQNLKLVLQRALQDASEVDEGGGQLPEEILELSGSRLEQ
MrgX1 PAM: human MrgX1 positive allosteric modulation, primary screen; B-score at 10 µM; AID 588675; Q96LB2; 310,000 tested, 0.63% active; MrgX1-HEK293, Fluo-4 calcium flux, FDSS; stronger effect = higher value;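 active = plate-corrected calcium response at least 3 library SD above typical, normal starting fluorescence, not activating the receptor alone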;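 also: compound read alongside a low EC10 to EC30 dose of BAM8-22 agonist; peak minus trough fluorescence over baseline measured at the second addition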
MrgX1 ag: activates human MrgX1 receptor signaling | Q96LB2 | MrgX1-HEK293 cells, Fluo-4 calcium fluorescence, agonist mode; stronger effect = higher value | B-score at 10 µM | 310,000 tested, 0.44% active;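 active = calcium response B-score plate-corrected fluorescence ratio at least 3 library SD, with starting fluorescence B-score inside 5 SD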
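Material: HEK293 cells stably expressing human MrgX1 receptor | Quantity: 15,000 cells per well | Times: Cells plated overnight, dye loaded 0.5 h 37 °C, 0.5 h room temperature | Measured by: Kinetic Fluo-4 NW fluorescence of intracellular calcium | Control set: Positive and negative controls per plate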
RGS4 block: human RGS4 inhibition. AID 463165. 310,000 tested, 0.45% active. B-score at 10 µM. HEK293 M3R/RGS4 inducible, Fluo-4 calcium flux; stronger effect = higher value; triggered by carbachol at its EC20;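 active = B-score, a plate-corrected calcium signal, over three deviations above library mean, with baseline fluorescence within five deviations of library mean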;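 also: RGS4 expression induced by doxycycline in cells with stable M3 receptor; B-score is computed from the integrated fluorescence ratio over baseline after carbachol; higher B-score means a larger calcium signal and so more RGS4 inhibition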
Target sequence (P49798 whole entry, looked up): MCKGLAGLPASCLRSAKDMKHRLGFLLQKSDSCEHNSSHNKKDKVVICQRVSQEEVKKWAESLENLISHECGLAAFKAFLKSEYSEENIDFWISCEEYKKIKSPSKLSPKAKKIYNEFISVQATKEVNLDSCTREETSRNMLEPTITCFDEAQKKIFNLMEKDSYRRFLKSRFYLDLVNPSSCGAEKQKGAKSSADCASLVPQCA
RGS4 act: potentiators or activators of RGS4. 310,000 tested, 0.92% active. B-score at 10 µM. HEK293 M3R/inducible RGS4, carbachol calcium flux Fluo4; stronger effect = lower value;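 active = B-score of the integrated calcium signal more than 4 SD below the library mean, with starting fluorescence not abnormally high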;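 also: negative B-score means reduced calcium response which marks RGS4 activation or potentiation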
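Detection: kinetic calcium fluorescence imaging with Fluo4-AM dye, 2 µM / Material: HEK293 cells with stable M3R and inducible RGS4 / Schedule: recording 10 s baseline at 1 Hz, 100 s post-agonist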
MrgX1 allo conf: confirmation of human MrgX1 receptor positive allosteric modulators | shares compounds with MrgX1 PAM | MrgX1-HEK293, Fluo-4 calcium fluorescence, FDSS | activation (ratio percentage), % at 10 µM | 1,200 tested, 13% active | AID 602413;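 active = ratio at least 3 SD above the weak peptide control, stable starting fluorescence, no direct agonism earlier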;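 also: compound followed by low BAM8-22 agonist challenge near EC20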
HEK293 Ca flux: activity in parental HEK293 cells lacking MrgX1 | shares compounds with MrgX1 antag | Fluo-4 calcium fluorescence, FDSS | fluorescence ratio F(max-min)/F0 at 10 µM | 4,000 tested, 2% active | AID 624111;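 active = duplicate-averaged calcium fluorescence ratio at least three times the standard deviation of buffer wells, a nonspecific response in parental cells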
HEK293 Ca counter: counter-screen for MrgX1 allosteric activators: effect in parental HEK293 cells | shares compounds with MrgX1 antag | parental HEK293 calcium flux, Fluo-4 fluorescence ratio; stronger effect = higher value | fluorescence ratio F(max-min)/F0 at 10 µM | 4,000 tested, 0.4% active | AID 624114;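 active = calcium fluorescence ratio, averaged over duplicates, at least 3 SD of the buffer-well ratio, meaning a nonspecific response in receptor-free cells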;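 also: untransfected parental HEK293 lacking MrgX1 used as counterscreen for MrgX1 allosteric activators; fluorescence change taken during the second addition on a kinetic imager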
HEK293 Ca cntr2: activity in parental HEK293 cells lacking MrgX1 receptor | shares compounds with MrgX1 antag | Fluo-4 calcium fluorescence (FDSS); stronger effect = higher value | fluorescence ratio F(max-min)/F0 at 10 µM | 4,000 tested, 8.7% active;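 active = calcium fluorescence ratio at least three times the spread of buffer wells, meaning a non-specific response in parental cells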
Each line names hits and unclear results; the compound was inactive in the other large screens (follow-up assays come after a bar, where shown).

O=C(Nc1cccc(Cl)c1)Nc1cccc(Cl)c1	none
COc1ccc(NC2CCCN(C(=O)CCc3cccc(Cl)c3)C2)cc1 (centres undefined)	none
O=C(CSC1=NCCN1)NC(c1ccccc1)c1ccccc1	MrgX1 PAM 13 | MrgX1 allo conf inactive | HEK293 Ca flux inactive | HEK293 Ca counter inactive | HEK293 Ca cntr2 inactive
CC(C)n1c(CN(C)Cc2ccccc2)nc2c1c(=O)n(C)c(=O)n2C	MrgX1 PAM 7.8 | MrgX1 allo conf 13% | HEK293 Ca flux inactive | HEK293 Ca counter inactive | HEK293 Ca cntr2 inactive
COc1ccc(C(=O)COC(=O)C(CCSC)NC(=O)COc2ccccc2)cc1 (centres undefined)	none
O=C(CSc1nc2ccccc2c(=O)n1CC1CCCO1)NCC1CCCO1 (centres undefined)	MrgX1 PAM 8.2 | MrgX1 allo conf inactive | HEK293 Ca flux inactive | HEK293 Ca counter inactive | HEK293 Ca cntr2 inactive
O=C(Cn1nnc2ccccc21)NCc1ccccc1	MrgX1 PAM 7.2 | MrgX1 allo conf inactive | HEK293 Ca flux inactive | HEK293 Ca counter inactive | HEK293 Ca cntr2 inactive
CCOC(=O)c1c(-c2cccs2)csc1NC(=O)C(C)(C)C	MrgX1 PAM 12 | MrgX1 allo conf inactive | HEK293 Ca flux inactive | HEK293 Ca counter inactive | HEK293 Ca cntr2 inactive
O=C(Nc1ccc(Br)cc1)Nc1ccccc1F	none
CCOC(=O)Cc1csc(NC(=O)c2cccs2)n1	none
O=C(O)CCCCCNC(=O)CSc1nnc(-c2ccco2)n1-c1ccccc1	none
CC(=O)OCC(=O)Nc1ccc([N+](=O)[O-])cc1Cl	none
CCCCOc1ccc(C(=O)CCN2CCCCC2)cc1	MrgX1 PAM 7.1 | MrgX1 allo conf inactive | HEK293 Ca flux inactive | HEK293 Ca counter inactive | HEK293 Ca cntr2 inactive
Cc1cc(Cl)ccc1OCC(=O)N1C(C)CCCC1C (centres undefined)	MrgX1 PAM 12 | MrgX1 allo conf inactive | HEK293 Ca flux inactive | HEK293 Ca counter inactive | HEK293 Ca cntr2 inactive
O=C(NC12CC3CC(CC(C3)C1)C2)c1ccccc1O	MrgX1 PAM 9.8 | MrgX1 allo conf inactive | HEK293 Ca flux inactive | HEK293 Ca counter inactive | HEK293 Ca cntr2 inactive
CCc1ccc(OCC(=O)NC2CCCCC2)c(Br)c1	MrgX1 PAM 8.3 | MrgX1 allo conf inactive | HEK293 Ca flux inactive | HEK293 Ca counter inactive | HEK293 Ca cntr2 inactive
CCCCNC(=O)CCn1c(=O)c2ccccc2n(Cc2ccc(Cl)cc2)c1=O	none
CCSc1nc2ccccc2c(=O)n1Cc1ccc(F)cc1	MrgX1 PAM 9.8 | MrgX1 allo conf inactive | HEK293 Ca flux inactive | HEK293 Ca counter inactive | HEK293 Ca cntr2 inactive
COc1ccc(CNc2cccc(F)c2)cc1Br	MrgX1 PAM 6.5 | MrgX1 allo conf inactive | HEK293 Ca flux inactive | HEK293 Ca counter inactive | HEK293 Ca cntr2 inactive
O=C(Nc1nc2c(F)cc(F)cc2s1)c1ccco1	MrgX1 PAM 16 | MrgX1 allo conf inactive | HEK293 Ca flux inactive | HEK293 Ca counter inactive | HEK293 Ca cntr2 inactive
O=C(Nc1ccc(-n2cccn2)cc1)C1CCCCN1Cc1cccc2c1OCO2 (centres undefined)	none
CCCCCCn1c(C(C)NC(=O)c2ccco2)nc2ccccc21 (centres undefined)	MrgX1 PAM 18 | MrgX1 allo conf inactive | HEK293 Ca flux inactive | HEK293 Ca counter inactive | HEK293 Ca cntr2 inactive
Nc1nc2n(n1)C(c1cccc(Cl)c1)CC(c1ccc(F)cc1)N2 (centres undefined)	MrgX1 PAM 9.7 | MrgX1 allo conf inactive | HEK293 Ca flux inactive | HEK293 Ca counter inactive | HEK293 Ca cntr2 inactive
N#CC1=C(N)SC(N)=C(C#N)C1Cc1ccccc1	none
